ASAP1 inh = blocks human ASAP1-stimulated Arf1 GTP hydrolysis; Q9ULH1; GDP FP detection; inhibition, % at 16.5 µM; 360,000 compounds, 0.19% hits; in the data active means inhibition above about 25%
MBD2 DNA inh = inhibitors of human MBD2 binding to methylated oligonucleotide. 370,000 compounds, 0.31% hits. inhibition, % at 4.4 µM. TR-FRET. Q9UBB5; in the data active means inhibition above about 13%
UHRF1 MBD2 ctr = human UHRF1 methylated DNA binding inhibitors | Q96T88 | UHRF1 binding to methylated oligo, TR-FRET | inhibition, % at 4.4 µM | 370,000 compounds, 0.75% hits | AID 687016; in the data active means inhibition above about 21%;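 further: UHRF1 SRA domain binding a hemimethylated CpG hairpin DNA probe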
Target sequence (Q96T88 whole entry, looked up, the tested form may be a part): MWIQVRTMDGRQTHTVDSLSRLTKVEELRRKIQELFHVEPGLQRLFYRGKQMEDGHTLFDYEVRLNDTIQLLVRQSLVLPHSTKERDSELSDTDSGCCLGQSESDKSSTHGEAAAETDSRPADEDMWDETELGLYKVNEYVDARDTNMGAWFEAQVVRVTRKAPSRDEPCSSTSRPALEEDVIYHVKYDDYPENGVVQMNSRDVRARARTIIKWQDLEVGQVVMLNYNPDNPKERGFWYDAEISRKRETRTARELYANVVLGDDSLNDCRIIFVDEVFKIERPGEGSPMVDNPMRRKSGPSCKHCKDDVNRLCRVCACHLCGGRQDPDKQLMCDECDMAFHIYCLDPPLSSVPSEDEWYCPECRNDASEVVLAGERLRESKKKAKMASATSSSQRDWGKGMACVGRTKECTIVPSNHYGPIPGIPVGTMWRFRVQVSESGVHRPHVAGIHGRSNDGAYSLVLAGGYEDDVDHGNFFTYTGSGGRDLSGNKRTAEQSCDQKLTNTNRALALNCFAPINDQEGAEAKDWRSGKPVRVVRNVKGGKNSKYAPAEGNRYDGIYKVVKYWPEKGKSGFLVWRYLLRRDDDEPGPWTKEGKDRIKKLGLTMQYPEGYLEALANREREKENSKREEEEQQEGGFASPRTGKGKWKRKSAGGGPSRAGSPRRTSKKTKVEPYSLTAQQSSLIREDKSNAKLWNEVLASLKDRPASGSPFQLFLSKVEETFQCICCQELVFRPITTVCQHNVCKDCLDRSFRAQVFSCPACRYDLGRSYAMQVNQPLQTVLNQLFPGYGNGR
ARFGAP1 inh = inhibits rat ARF GTPase activating protein 1. inhibition, % at 16.5 µM. 360,000 compounds, 0.26% hits. Arfgap1-stimulated ARF1 GTP hydrolysis, GDP FP detection. AID 651572. Q62848;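 active means inhibition above a per-plate limit, mean inhibition of low control wells plus 3 SD, cut at about 25% in these data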
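Material – truncated rat Arfgap1 GAP domain · Buffer or medium – HEPES-based buffer, pH 7.5 · Reagent – human ARF1(Δ1-17)-GTP substrate · Dosing – 16.5 µM single point, 1.26% DMSO · Schedule – GTP hydrolysis reaction 2 h at 25 °C · Technique – GDP detection by fluorescence polarization · Benchmarks – No-Arfgap1 wells (100%) versus DMSO full-reaction wells (0%) · Repeats – single replicate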
LEDGF integ inh = blocks HIV-1 LEDGF/p75-dependent DNA integration. TR-FRET IN-LEDGF/p75 DNA integration, Eu/Cy5. inhibition, % at 3.7 µM. 370,000 compounds, 0.64% hits;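 active means inhibition above the screen-wide mean plus 3 SD, cut at about 13% in these data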;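 further: signal is the Cy5 over europium emission ratio at 671 and 618 nm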
TCR CD3 inh = blocks the human TCR-CD3 interaction; TAMRA-labeled TCR probe fluorescence, biochemical; inhibition, % at 9.4 µM; 360,000 compounds, 0.37% hits; in the data active means inhibition above about 19%;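 further: recombinant mutant TCR 2C K166C tagged with TAMRA read by polarization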
Large screens that a line does not name were inactive. Sampled rows, rich in hits. Any-hit rate of the full collection: about 2%.

CCS(=O)(=O)Nc1ccc2c(c1)C(=O)N(C)[C@@H]1CC[C@H](CC(=O)OC)O[C@H]1CO2	none (no result: ASAP1 inh, ARFGAP1 inh, TCR CD3 inh)
CC(=O)N1CCN(c2ccc(NC(=O)c3cc4ccccc4o3)cc2)CC1	none
COc1cc(/C=N/NS(=O)(=O)c2ccc(C(C)(C)C)cc2)cc([N+](=O)[O-])c1O	none
CCOC(=O)/C=C/C(=O)OCC(=O)Nc1cccc(Cl)c1Cl	none
COP(=O)(CC(=O)OC(C)(C)C)C(CC(C)C)NC(=O)OCc1ccccc1 (configuration not stated)	none (no result: ASAP1 inh, ARFGAP1 inh, TCR CD3 inh)
CCOc1ccc(S(=O)(=O)Nc2cccc(C(=O)N(C)CC(=O)Nc3ccc(OC)cc3)c2)cc1	LEDGF integ inh 44
Cn1c(C(=O)N2CCOCC2)cc2c(=O)n3ccccc3nc21	none
O=C(/C=C/c1ccco1)Nc1cccc(NC(=O)/C=C/c2ccco2)n1	UHRF1 MBD2 ctr 21
Cc1ccc(-c2csc(NC(=O)/C=C/c3ccco3)c2C(=O)O)cc1	UHRF1 MBD2 ctr 31
CCCCNC(=O)COC(=O)c1c2c(nc3ccccc13)/C(=C/c1cccs1)CC2	none
C=CCOC(=O)Nc1nc(CCNC(=O)OC(C)(C)C)c(C(=O)OC)s1	none
Cc1cccc(N(C(=O)c2snc(C(N)=O)c2N)C(C(=O)NC2CCCC2)c2ccc(C)o2)c1 (configuration not stated)	UHRF1 MBD2 ctr 70
COC(=O)[C@]12C[C@H](CC(=O)NCCC(C)C)C(=O)N(CCC3=CCCCC3)C1=C[C@H](C(C)(C)C)O[C@@H]2C	none
COc1ccc(-c2sc3ccc(OC)cc3c2-c2ccc(O)cc2)cc1	none
Fc1ccc(CSc2nnc(CN3CCOCC3)n2-c2ccccc2)c(Cl)c1	UHRF1 MBD2 ctr 43
COc1cc2c(cc1OC)C(c1ccccc1)NC(C)(C)C2 (configuration not stated)	UHRF1 MBD2 ctr 45.7
COc1cc(Cl)c(C)cc1NC(=O)CN1CCN(C(=O)c2cccs2)CC1	none
Cc1c(C(Nc2ccccn2)c2ccccc2)c(=O)n(-c2ccccc2)n1C (configuration not stated)	UHRF1 MBD2 ctr 22
CC(=O)N1CC=CC1(C)C(=O)O (configuration not stated)	UHRF1 MBD2 ctr 31
O=C(N/N=C/C=C\c1ccco1)c1ccccn1	none
Cn1cnnc1SCC(=O)Nc1sc2c(c1C(N)=O)CCC2	UHRF1 MBD2 ctr 25
Brc1ccc2nc(-c3ccco3)c(CC3CCCCC3)n2c1	LEDGF integ inh 16
CC(C)(C)[C@@H]1C=C(C(=O)NC2CC2)O[C@H](OCc2ccc(CO)cc2)C1	UHRF1 MBD2 ctr 37.2
Cc1ccc(NC2=C/C(=N/S(=O)(=O)c3cccs3)c3ccccc3C2=O)cc1	ASAP1 inh 33
COC(=O)c1sc(S(=O)(=O)N2CCC(C)CC2)c(C(=O)OC)c1C	UHRF1 MBD2 ctr 24
Cc1noc(C)c1-c1ccc(C(=O)NCCN2CCOCC2)c2occc12	none
COc1cc(/C=N/NC(=O)c2cc3c(ccc4ccccc43)o2)cc(OC)c1O	none
CCC1CCCCN1CCCNC(=O)c1cn(C)c2ccc(S(=O)(=O)N3CCOCC3)cc2c1=O (configuration not stated)	none
Cc1ccc(Cc2c(-c3cccc(Br)c3)nc3ccc(Br)cn23)cc1	none
CCCC(=O)Nc1ccc2c(c1)C(=O)N(C)[C@H]1CC[C@@H](CC(=O)OC)O[C@@H]1CO2	none (no result: ASAP1 inh, ARFGAP1 inh, TCR CD3 inh)
C=CCn1cccc(C(=O)Nc2cc(OC)ccc2OC)c1=O	UHRF1 MBD2 ctr 29
Cc1ccc(S(=O)(=O)Nc2cccnc2)cc1C	none
CCN(CC(=O)Nc1ccc(NC(C)=O)cc1)C(=O)c1ccc(N(C)S(=O)(=O)c2ccc(C)cc2)cc1	UHRF1 MBD2 ctr 42
C=CCN(CC#Cc1cccnc1)Cc1ccc(OC)cc1OC	none (no result: ASAP1 inh, ARFGAP1 inh, TCR CD3 inh)
Cc1cc(NC(=O)Cn2ccc([N+](=O)[O-])n2)no1	UHRF1 MBD2 ctr 23
Cc1ccc(S(=O)(=O)NCCNC(=O)C2CCCNC2=O)cc1 (configuration not stated)	UHRF1 MBD2 ctr 21
COc1ccccc1-c1c(C)nn2c(N3CCCCCC3)cc(C)nc12	none
CC[n+]1ccccc1/C=C/c1ccc(N(C)C)cc1	none
Cc1ccc(NC(=O)CN2C(=O)S/C(=C/c3ccc(-c4cc(C(=O)O)ccc4C)o3)C2=O)cc1C	UHRF1 MBD2 ctr 33
COc1ccc(CN2CCN(C3CCC3)CC2CCO)cc1C (configuration not stated)	none
Cc1ccc(Cc2c(-c3ccc(C)cc3)nc3ccc(Br)cn23)cc1	UHRF1 MBD2 ctr 21.7
COc1ccc(CCC(=O)N2CCN(c3cccc(C)c3C)CC2)cc1	none
CCN(c1ccccc1)S(=O)(=O)c1cc(C(=O)OCC(=O)c2c(N)n(C)c(=O)n(C)c2=O)ccc1C	UHRF1 MBD2 ctr 32
CC(C)N(CC#CCC1(O)c2ccccc2-c2ccccc21)CCO	UHRF1 MBD2 ctr 28
Cc1ccc2nc(-c3ccc(Cl)cc3)c(CC3CCCCC3)n2c1	UHRF1 MBD2 ctr 21
O=S(=O)(c1ccc(Br)cc1)N1CCCN(Cc2cccc(F)c2)CC1	UHRF1 MBD2 ctr 62
Cc1ccc(N2C(=O)CC(Cc3cc(C)cc(C)c3)C2=O)cc1 (configuration not stated)	UHRF1 MBD2 ctr 24
CCOc1ccc(N(CC(=O)NC2CC2)S(=O)(=O)c2ccc(C)cc2)cc1	none
O=C(Nc1ccc(OCc2ccccc2)cc1)c1ccccc1	UHRF1 MBD2 ctr 64.6
CCOc1ccc(C(=O)CCC(=O)Nc2ncccc2O)cc1	none
O=C(Nc1ccc(NC(=O)c2cc([N+](=O)[O-])ccc2N2CCOCC2)cc1)c1cccs1	UHRF1 MBD2 ctr 23
CCc1ccc(OCC(=O)NC(=S)Nc2ccc(F)cc2)c(Br)c1	none
CCCc1nc2ccc(Cl)cn2c1Cc1cccc(Cl)c1	none
CC(C)CCNC(=O)[C@H]1COC(O)([C@H](Cc2ccccc2)NC(=O)[C@@H](NC(=O)OCc2ccccc2)C(C)C)CN1C (some centres not stated)	none (no result: ASAP1 inh, ARFGAP1 inh, TCR CD3 inh)
Cc1[nH][nH]c(=O)c1C(c1ccc(-c2ccc(F)cc2)o1)c1c(C)[nH][nH]c1=O	LEDGF integ inh 25
COc1ccc(/C=C/c2nc(-c3ccccc3O)n[nH]2)cc1	UHRF1 MBD2 ctr 66
Cc1ccc(S(=O)(=O)N(CC(=O)NCCC2=CCCCC2)Cc2ccccc2)cc1	UHRF1 MBD2 ctr 28
Cc1ccccc1Cn1cc(CN2[C@@H](C)COc3cc(Br)ccc3S2(=O)=O)nn1	none (no result: ASAP1 inh, ARFGAP1 inh, TCR CD3 inh)
CC(C#N)Sc1ccc(S(=O)(=O)N(C)C2CCCCC2)cn1 (configuration not stated)	none
COc1ccc(N2C(=O)c3ccccc3NC(=O)C2C(=O)NCCc2ccccc2F)cc1 (configuration not stated)	none
O=C(Nc1ccccc1F)C1CCN(C(=O)NCc2ccccc2)CC1	UHRF1 MBD2 ctr 24
CCCCc1c(-c2ccccc2OC)ncn1Cc1ccc(C(C)(C)C)cc1	UHRF1 MBD2 ctr 28
CN(C(=O)c1cccc(C#N)c1)c1nnc(-c2ccccn2)s1	UHRF1 MBD2 ctr 22
O=C(COc1cccc(NC(=O)c2ccccc2)c1)c1ccccc1	UHRF1 MBD2 ctr 26.9
COc1ccc(C2=Nc3ccccc3N(C(=O)c3cccnc3)C2C(=O)NC2CCCC2)cc1 (configuration not stated)	UHRF1 MBD2 ctr 23
